System: U2OS
Assay: Multiplex assay against U2OS
Format: toxicity, cell-based
Conditions: human
Procedure, shortened: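 On a CQ1 microscope at 37°C and 5% CO2, live cells were imaged after compound addition. They had been stained at seeding with Hoechst33342, BioTracker Green Microtubule Cytoskeleton Dye, MitoTracker Red and Annexin V Alexa Fluor 680. CellPathfinder machine-learning gating assigned cells to Hoechst high-intensity objects or normal cells, normal cells to healthy, pyknosed or fragmented nuclei, and pyknosed cells to mitotic or apoptotic. Tubulin, mitochondrial-mass and membrane-permeability phenotypes are per cents of healthy-nucleus cells.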

[1] = 12 h, 1 µM, compound concentration 1 uM, replicate 1
[2] = 12 h, 1 µM, compound concentration 1 uM, replicate 2
[3] = 12 h, 10 µM, compound concentration 10 uM, replicate 1
[4] = 12 h, 10 µM, compound concentration 10 uM, replicate 2
[5] = 24 h, 1 µM, compound concentration 1 uM, replicate 1
[6] = 24 h, 1 µM, compound concentration 1 uM, replicate 2
[7] = 24 h, 10 µM, compound concentration 10 uM, replicate 1
[8] = 24 h, 10 µM, compound concentration 10 uM, replicate 2
[9] = 48 h, 1 µM, compound concentration 1 uM, replicate 1
[10] = 48 h, 1 µM, compound concentration 1 uM, replicate 2
[11] = 48 h, 10 µM, compound concentration 10 uM, replicate 1
[12] = 48 h, 10 µM, compound concentration 10 uM, replicate 2

Compound: O=C(Nc1ccc(Cl)cc1)Nc1cccc(-c2cccc(N3CCCC3)n2)c1
- Population Apoptotic (%) [1]: 44%
- Population Fragmented Nuclei (%) [1]: 11%
- Population Healthy Nuclei (%) [1]: 79%
- Population Hoechst High Intensity Objects (%) [1]: 10%
- Population Membrane Permeable-Phenotype (%) [1]: 7%
- Population Mitochondria Different-Phenotype (%) [1]: 7%
- Population Mitotic Cells (%) [1]: 55%
- Population Normal (%) [1]: 89%
- Population Pyknosed Nuclei (%) [1]: 9%
- Population Tubulin-Different-Phenotype (%) [1]: 7%
- Total Cell Count [1]: 158
- Population Apoptotic (%) [2]: 25%
- Population Fragmented Nuclei (%) [2]: 17%
- Population Healthy Nuclei (%) [2]: 76%
- Population Hoechst High Intensity Objects (%) [2]: 7%
- Population Membrane Permeable-Phenotype (%) [2]: 10%
- Population Mitochondria Different-Phenotype (%) [2]: 8%
- Population Mitotic Cells (%) [2]: 75%
- Population Normal (%) [2]: 92%
- Population Pyknosed Nuclei (%) [2]: 6%
- Population Tubulin-Different-Phenotype (%) [2]: 12%
- Total Cell Count [2]: 83
- Population Apoptotic (%) [3]: 58%
- Population Fragmented Nuclei (%) [3]: 10%
- Population Healthy Nuclei (%) [3]: 65%
- Population Hoechst High Intensity Objects (%) [3]: 10%
- Population Membrane Permeable-Phenotype (%) [3]: 80%
- Population Mitochondria Different-Phenotype (%) [3]: 12%
- Population Mitotic Cells (%) [3]: 41%
- Population Normal (%) [3]: 89%
- Population Pyknosed Nuclei (%) [3]: 24%
- Population Tubulin-Different-Phenotype (%) [3]: 82%
- Total Cell Count [3]: 109
- Population Apoptotic (%) [4]: 72%
- Population Fragmented Nuclei (%) [4]: 3%
- Population Healthy Nuclei (%) [4]: 78%
- Population Hoechst High Intensity Objects (%) [4]: 7%
- Population Membrane Permeable-Phenotype (%) [4]: 69%
- Population Mitochondria Different-Phenotype (%) [4]: 7%
- Population Mitotic Cells (%) [4]: 27%
- Population Normal (%) [4]: 92%
- Population Pyknosed Nuclei (%) [4]: 17%
- Population Tubulin-Different-Phenotype (%) [4]: 74%
- Total Cell Count [4]: 69
- Population Apoptotic (%) [5]: 41%
- Population Fragmented Nuclei (%) [5]: 6%
- Population Healthy Nuclei (%) [5]: 83%
- Population Membrane Permeable-Phenotype (%) [5]: 5%
- Population Mitotic Cells (%) [5]: 58%
- Population Pyknosed Nuclei (%) [5]: 9%
- Population Tubulin-Different-Phenotype (%) [5]: 3%
- Population Apoptotic (%) [6]: 20%
- Population Fragmented Nuclei (%) [6]: 18%
- Population Healthy Nuclei (%) [6]: 75%
- Population Hoechst High Intensity Objects (%) [6]: 6%
- Population Membrane Permeable-Phenotype (%) [6]: 7%
- Population Mitochondria Different-Phenotype (%) [6]: 3%
- Population Mitotic Cells (%) [6]: 80%
- Population Normal (%) [6]: 93%
- Population Pyknosed Nuclei (%) [6]: 6%
- Population Tubulin-Different-Phenotype (%) [6]: 12%
- Total Cell Count [6]: 94
- Population Apoptotic (%) [7]: 83%
- Population Fragmented Nuclei (%) [7]: 17%
- Population Healthy Nuclei (%) [7]: 54%
- Population Hoechst High Intensity Objects (%) [7]: 21%
- Population Membrane Permeable-Phenotype (%) [7]: 53%
- Population Mitochondria Different-Phenotype (%) [7]: 13%
- Population Mitotic Cells (%) [7]: 16%
- Population Normal (%) [7]: 78%
- Population Pyknosed Nuclei (%) [7]: 28%
- Population Tubulin-Different-Phenotype (%) [7]: 61%
- Total Cell Count [7]: 131
- Population Apoptotic (%) [8]: 72%
- Population Fragmented Nuclei (%) [8]: 13%
- Population Hoechst High Intensity Objects (%) [8]: 25%
- Population Membrane Permeable-Phenotype (%) [8]: 46%
- Population Mitochondria Different-Phenotype (%) [8]: 15%
- Population Mitotic Cells (%) [8]: 27%
- Population Normal (%) [8]: 74%
- Population Pyknosed Nuclei (%) [8]: 31%
- Population Tubulin-Different-Phenotype (%) [8]: 46%
- Total Cell Count [8]: 81
- Population Apoptotic (%) [9]: 30%
- Population Fragmented Nuclei (%) [9]: 4%
- Population Healthy Nuclei (%) [9]: 88%
- Population Hoechst High Intensity Objects (%) [9]: 6%
- Population Membrane Permeable-Phenotype (%) [9]: 1%
- Population Mitochondria Different-Phenotype (%) [9]: 5%
- Population Mitotic Cells (%) [9]: 69%
- Population Normal (%) [9]: 93%
- Population Pyknosed Nuclei (%) [9]: 6%
- Population Tubulin-Different-Phenotype (%) [9]: 2%
- Total Cell Count [9]: 245
- Population Apoptotic (%) [10]: 50%
- Population Fragmented Nuclei (%) [10]: 8%
- Population Healthy Nuclei (%) [10]: 83%
- Population Hoechst High Intensity Objects (%) [10]: 5%
- Population Membrane Permeable-Phenotype (%) [10]: 4%
- Population Mitochondria Different-Phenotype (%) [10]: 9%
- Population Mitotic Cells (%) [10]: 50%
- Population Normal (%) [10]: 94%
- Population Pyknosed Nuclei (%) [10]: 7%
- Population Tubulin-Different-Phenotype (%) [10]: 12%
- Total Cell Count [10]: 110
- Population Apoptotic (%) [11]: 91%
- Population Fragmented Nuclei (%) [11]: 21%
- Population Healthy Nuclei (%) [11]: 33%
- Population Hoechst High Intensity Objects (%) [11]: 31%
- Population Membrane Permeable-Phenotype (%) [11]: 31%
- Population Mitochondria Different-Phenotype (%) [11]: 29%
- Population Mitotic Cells (%) [11]: 8%
- Population Normal (%) [11]: 68%
- Population Pyknosed Nuclei (%) [11]: 44%
- Population Tubulin-Different-Phenotype (%) [11]: 33%
- Total Cell Count [11]: 221
- Population Apoptotic (%) [12]: 87%
- Population Fragmented Nuclei (%) [12]: 19%
- Population Healthy Nuclei (%) [12]: 26%
- Population Hoechst High Intensity Objects (%) [12]: 39%
- Population Membrane Permeable-Phenotype (%) [12]: 40%
- Population Mitochondria Different-Phenotype (%) [12]: 25%
- Population Mitotic Cells (%) [12]: 12%
- Population Normal (%) [12]: 60%
- Population Pyknosed Nuclei (%) [12]: 53%
- Population Tubulin-Different-Phenotype (%) [12]: 48%
- Total Cell Count [12]: 108

Source: ChEMBL document CHEMBL4689842, “EUbOPEN Chemogenomics Library wave 1” (2021)
